High-throughput results: PubChem, several laboratories
This is a sample that favours compounds with a hit; in the whole collection about 1.6% have one here.
LMPTP inh: blocks human LMPTP phosphatase. P24666. recombinant LMPTP-A, OMFP fluorogenic substrate, fluorescence intensity. inhibition, % at 20 µM. 0.22% of 360,000 active. AID 651560;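 active = compounds that cut the enzyme signal by at least half of the control window in the single-dose screen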
Target sequence (P24666 whole entry, looked up): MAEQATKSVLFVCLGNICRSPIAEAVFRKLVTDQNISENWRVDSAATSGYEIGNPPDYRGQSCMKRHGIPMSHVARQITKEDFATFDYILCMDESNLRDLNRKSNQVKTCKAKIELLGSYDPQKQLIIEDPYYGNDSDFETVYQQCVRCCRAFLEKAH
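Test system: LMPTP-A, protein tyrosine phosphatase of low molecular weight; Input: 0.625 nM enzyme; Incubation: 50 min dark incubation at room temperature; Signal: endpoint fluorescence intensity from OMFP dephosphorylation; Read-out basis: % inhibition versus control wells.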
STEP block: inhibitors of human striatal-enriched phosphatase STEP | P54829 | recombinant STEP, OMFP fluorogenic substrate, fluorescence | inhibition, % at 20 µM | 0.25% of 360,000 active | AID 588621;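 active = inhibition at 20 µM, scaled per plate between control wells, above about 37%, limit read from the data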
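Material: STEP (striatal-enriched tyrosine phosphatase) enzyme, cell-free | Medium: 50 mM Bis-Tris pH 6.0 with 2.5 mM DTT and 0.005% Tween 20 | Read-out: Percent inhibition scaled to no-enzyme and uninhibited-enzyme controls, plate-pattern corrected | Signal: Fluorescence read at 480 nm ex / 540 nm em | Times: 20 min reaction, room temperature, in the dark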
SUMO1 PPI mod: SUMO1-SIM interaction modulation | AID 602429 | 0.33% of 360,000 active | SUMO1 binding to a labelled peptide, TR-FRET, 1 h | inhibition, % at 20 µM; in the data active = inhibition above about 37%
Target sequence (P63165 whole entry, looked up): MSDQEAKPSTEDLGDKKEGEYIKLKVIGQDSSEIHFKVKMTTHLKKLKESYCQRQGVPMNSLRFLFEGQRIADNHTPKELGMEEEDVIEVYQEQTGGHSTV
Scp-1 inhibitor: blocks human Scp-1 phosphatase activity; inhibition, % at 20 µM; AID 493091; 0.88% of 340,000 active; Recombinant Scp1, phosphopeptide, malachite green phosphate absorbance;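 active = inhibition above about 50% at 20 µM, limit read from the data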
Target sequence (Q9GZU7 76-261 limits assumed): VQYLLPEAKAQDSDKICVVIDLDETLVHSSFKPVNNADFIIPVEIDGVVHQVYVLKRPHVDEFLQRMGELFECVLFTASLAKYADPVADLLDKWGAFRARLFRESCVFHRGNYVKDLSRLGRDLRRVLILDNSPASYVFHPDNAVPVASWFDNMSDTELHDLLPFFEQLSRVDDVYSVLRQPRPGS
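Test system: SCP-1 phosphatase catalytic domain, residues 76-261 | Compound dosing: One concentration, 20 µM, with 1.0% DMSO | Schedule: 45 min room-temperature reaction, 5 min colour, 30 min stabiliser | Detection: Absorbance at 630 nm | Read-out basis: % inhibition of SCP-1 phosphate liberation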
CFTR F508del cor: correctors of CFTR F508del function in bronchial epithelial cells; CFBE cells, YFP halide quenching; stimulated with forskolin plus potentiator P3; % fluorescence drop versus neutral controls; activity (quench increase), % at 7.58 µM; 0.36% of 350,000 active; AID 720511;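 active = mean added fluorescence quench of at least 8% versus neutral control, with both replicates also reaching 8%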;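 also: cells transiently co-express mutant CFTR-F508del with the halide-sensitive YFP; corrector assay measuring rescue of mutant channel to the surface after 24 h compound exposure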
DNMT1 block: blocks human DNA methyltransferase DNMT1; DNMT1 molecular beacon, Hinp1I cleavage, fluorescence; inhibition (reported as % activation of signal), % at 10 µM; 0.83% of 360,000 active; AID 588458; in the data active = inhibition above about 50%
Scp-1 conf: confirmation of human Scp-1 phosphatase inhibitors | recombinant SCP-1 catalytic domain, phosphate release, malachite green absorbance | shares compounds with Scp-1 inhibitor | 61% of 2,500 active | inhibition, % at 20 µM
Scp-1 MG ctr: interferes with malachite green readout, flagging false Scp-1 hits; Colorimetric interference counterscreen, malachite green absorbance 630 nm; shares compounds with Scp-1 inhibitor; AID 540313; 2,500 tested, under 10 active; apparent inhibition (interference), % at 20 µM;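 also: compounds added after enzyme reaction finished so only phosphate colour detection is probed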
Scp-1 Tm shift: Scp-1 (human) binding by thermal shift; Recombinant SCP1, Sypro Orange thermal shift Tm; 25% of 1,500 active; thermal shift relative to vanadate control, % at 40 µM; shares compounds with Scp-1 inhibitor;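 active = substances whose mean melting-temperature shift, as a percentage of the reference inhibitor's shift, reaches about 5.3%, limit read from the data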
DNMT1 confirm: confirmation of human DNMT1 inhibitors; 8% of 2,300 active; inhibition, % at 10 µM; shares compounds with DNMT1 block; AID 602385; DNMT1 molecular beacon HinP1I cleavage, fluorescence;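 active = average inhibition of at least 30% in the single-concentration confirmation test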
Beacon interf: shows spectral interference in the DNMT1 beacon assay. shares compounds with DNMT1 block. DNMT1 molecular beacon spectral interference counterscreen, fluorescence 485/520. activation (fluorescence interference), % at 10 µM. 1% of 2,300 active. AID 602387;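 active = activation of at least 30% at 10 µM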;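 also: DNMT1 catalytic domain with a HinP1I cleavage step and a FAM/dabcyl DNA beacon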
A number is an active result.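 The calls were made as follows, unless noted: active = inhibition of at least 30% at 20 µM; inactive = the rest.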

Results for O=C(NCCN1CCNC1=O)C1CCC(=O)N(Cc2cccc(C(F)(F)F)c2)C1 (stereo not drawn) ?
LMPTP inh: inactive; STEP block: inactive; SUMO1 PPI mod: inactive; Scp-1 inhibitor: inactive; CFTR F508del cor: inactive; DNMT1 block: inactive; Scp-1 conf: inactive; Scp-1 MG ctr: inactive

How did C[C@H]1CN([C@@H](C)CO)C(=O)c2cc(NC(=O)Cc3ccccc3)ccc2O[C@@H]1CN(C)Cc1ccc(C(=O)O)cc1 do in these assays?
CFTR F508del cor: inactive

What do the screens show for `CCOC(=O)C1=C(COC(=O)/C=C/c2ccco2)NC(=O)NC1C` (stereo not drawn)?
LMPTP inh: inactive; STEP block: inactive; SUMO1 PPI mod: inactive; Scp-1 inhibitor: 66.3; CFTR F508del cor: inactive; DNMT1 block: 72.3; Scp-1 conf: 55.0; Scp-1 MG ctr: inactive; Scp-1 Tm shift: inactive; DNMT1 confirm: inactive; Beacon interf: inactive

How did Cc1ccc(-c2c(C#N)c(N)nc3c2CCCCC3)cc1 do in these assays?
LMPTP inh: inactive; STEP block: inactive; SUMO1 PPI mod: inactive; Scp-1 inhibitor: inactive; DNMT1 block: inactive

How did O=C(COC(=O)c1cccs1)NCc1ccco1 do in these assays?
LMPTP inh: inactive; STEP block: inactive; SUMO1 PPI mod: inactive; Scp-1 inhibitor: 96.8; DNMT1 block: 72.8; Scp-1 conf: 63.9; Scp-1 MG ctr: inactive; Scp-1 Tm shift: inactive; DNMT1 confirm: inactive; Beacon interf: inactive

How did C/C(=N\NC(=O)c1ccncc1)c1ccc(N2CCOCC2)cc1 do in these assays?
LMPTP inh: inactive; STEP block: inactive; SUMO1 PPI mod: inactive; Scp-1 inhibitor: inactive; CFTR F508del cor: inactive; DNMT1 block: inactive

How did CCCN(C(=O)c1cccc(-n2cccc2)c1)c1c(N)n(Cc2ccccc2)c(=O)[nH]c1=O do in these assays?
LMPTP inh: inactive; STEP block: inactive; SUMO1 PPI mod: inactive; Scp-1 inhibitor: 74.5; CFTR F508del cor: inactive; DNMT1 block: 80.9; Scp-1 conf: 65.7; Scp-1 MG ctr: inactive; Scp-1 Tm shift: inactive; DNMT1 confirm: inactive; Beacon interf: inactive

What do the screens show for `C#CCSc1nc2sc3c(c2c(=O)n1C)CCC3`?
LMPTP inh: inactive; STEP block: 93; SUMO1 PPI mod: inactive; Scp-1 inhibitor: 75; CFTR F508del cor: inactive; DNMT1 block: 61; Scp-1 conf: 48; Scp-1 MG ctr: inactive; Scp-1 Tm shift: inactive; DNMT1 confirm: inactive; Beacon interf: inactive

How did O=C(NCc1ccco1)C1Cc2ccccc2CN1S(=O)(=O)c1ccccc1F (stereo not drawn) do in these assays?
LMPTP inh: inactive; STEP block: inactive; SUMO1 PPI mod: inactive; Scp-1 inhibitor: 70; DNMT1 block: 71; Scp-1 conf: 77; Scp-1 MG ctr: inactive; Scp-1 Tm shift: 7.5; DNMT1 confirm: inactive; Beacon interf: inactive

How did Cc1ccc(NC(=O)CN2C(=O)N/C(=C/c3ccccc3OCc3cccc(C(=O)O)c3)C2=O)cc1 do in these assays?
LMPTP inh: inactive; STEP block: inactive; SUMO1 PPI mod: inactive; Scp-1 inhibitor: inactive; CFTR F508del cor: inactive; DNMT1 block: inactive

What do the screens show for `O=C(Cn1c(=O)oc2ccccc21)Nc1nc(-c2ccc(Br)cc2)cs1`?
LMPTP inh: inactive; STEP block: inactive; SUMO1 PPI mod: inactive; Scp-1 inhibitor: inactive; DNMT1 block: inactive; DNMT1 confirm: inactive; Beacon interf: inactive

How did CC1(OC(=O)c2ccc(Cl)nc2)C(=O)C=C2C=C3CCCN3C=C2C1=O (stereo not drawn) do in these assays?
LMPTP inh: inactive; STEP block: inactive; SUMO1 PPI mod: inactive; Scp-1 inhibitor: 64.6; CFTR F508del cor: inactive; DNMT1 block: 66.4; Scp-1 conf: inactive; Scp-1 MG ctr: inactive; DNMT1 confirm: inactive; Beacon interf: inactive
